This is an account of results in ChEMBL document CHEMBL2412984, “Indole derivatives as dual-effective agents for the treatment of neurodegenerative diseases: synthesis, biological evaluation, and molecular modeling studies” (Bioorg Med Chem, 2013).

SMILES strings stand for the structures. Activity calls are given as the source filed them. No cut-off for these calls is given here. Where only a bound is given, the exact number is not on record here.

Experiment [1] can be described thus: Antioxidant activity assessed as inhibition of ABTS free radical generation after 20 mins by UV spectrophotometric analysis relative to control. The format is functional. The method, boiled down:
(§1)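 ABTS radical cation formed by mixing ABTS diammonium salt (96 mg) and potassium persulfate (33 mg) in 25 mL 0.1 M phosphate buffer pH 7.0, then left in the dark at room temperature for 16 h before use. Samples made fresh as 2 mM stocks in methanol/phosphate buffer 1:1 and assayed in triplicate. Absorbance read at 734 nm; %I = (A_blank − A_sample)/A_blank.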

Experiment [2] is described as follows: Antioxidant activity assessed as inhibition of ABTS free radical generation at 17 uM after 20 mins by UV spectrophotometric analysis relative to control. The experiment is classed as functional. The method, boiled down:
as §1

A short description of experiment [3]: Antioxidant activity assessed as inhibition of ABTS free radical generation at 33 uM after 20 mins by UV spectrophotometric analysis relative to control. The format is functional. The method, boiled down: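 ABTS radical cation was generated from ABTS diammonium salt and potassium persulfate in 0.1 M phosphate buffer, pH 7.0, and left in the dark at room temperature for 16 h before use. Sample stocks (2 mM) were freshly prepared in methanol/phosphate buffer 1:1 and tested in triplicate. Absorbance was read at 734 nm, with inhibition calculated as %I = (A_blank − A_sample)/A_blank.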

Experiment [4] deals with Glutamate receptor ionotropic, NMDA 2B (Rattus norvegicus, UniProt Q00960). As to the kind of experiment: Displacement of [3H]-ifenprodil from Wistar rat cerebral cortex GluN2B after 120 mins. The format is tissue-based. The method in brief:
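Membranes from cerebral cortices of male Wistar-derived rats (175 g) prepared in Tris–HCl pH 7.4. A 5 mg aliquot was incubated with 2 nM [3H]ifenprodil plus 5 μM GBR-12909, which blocks non-polyamine-sensitive sites, for 120 min at 4 °C. Nonspecific binding defined with 10 μM ifenprodil. Membranes filtered, washed and counted. Three test concentrations run in duplicate.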
(In general: Loss of bound radioactivity is the signal in a displacement assay; it reports binding, not function.)

Sequence of Glutamate receptor ionotropic, NMDA 2B (Q00960 whole entry): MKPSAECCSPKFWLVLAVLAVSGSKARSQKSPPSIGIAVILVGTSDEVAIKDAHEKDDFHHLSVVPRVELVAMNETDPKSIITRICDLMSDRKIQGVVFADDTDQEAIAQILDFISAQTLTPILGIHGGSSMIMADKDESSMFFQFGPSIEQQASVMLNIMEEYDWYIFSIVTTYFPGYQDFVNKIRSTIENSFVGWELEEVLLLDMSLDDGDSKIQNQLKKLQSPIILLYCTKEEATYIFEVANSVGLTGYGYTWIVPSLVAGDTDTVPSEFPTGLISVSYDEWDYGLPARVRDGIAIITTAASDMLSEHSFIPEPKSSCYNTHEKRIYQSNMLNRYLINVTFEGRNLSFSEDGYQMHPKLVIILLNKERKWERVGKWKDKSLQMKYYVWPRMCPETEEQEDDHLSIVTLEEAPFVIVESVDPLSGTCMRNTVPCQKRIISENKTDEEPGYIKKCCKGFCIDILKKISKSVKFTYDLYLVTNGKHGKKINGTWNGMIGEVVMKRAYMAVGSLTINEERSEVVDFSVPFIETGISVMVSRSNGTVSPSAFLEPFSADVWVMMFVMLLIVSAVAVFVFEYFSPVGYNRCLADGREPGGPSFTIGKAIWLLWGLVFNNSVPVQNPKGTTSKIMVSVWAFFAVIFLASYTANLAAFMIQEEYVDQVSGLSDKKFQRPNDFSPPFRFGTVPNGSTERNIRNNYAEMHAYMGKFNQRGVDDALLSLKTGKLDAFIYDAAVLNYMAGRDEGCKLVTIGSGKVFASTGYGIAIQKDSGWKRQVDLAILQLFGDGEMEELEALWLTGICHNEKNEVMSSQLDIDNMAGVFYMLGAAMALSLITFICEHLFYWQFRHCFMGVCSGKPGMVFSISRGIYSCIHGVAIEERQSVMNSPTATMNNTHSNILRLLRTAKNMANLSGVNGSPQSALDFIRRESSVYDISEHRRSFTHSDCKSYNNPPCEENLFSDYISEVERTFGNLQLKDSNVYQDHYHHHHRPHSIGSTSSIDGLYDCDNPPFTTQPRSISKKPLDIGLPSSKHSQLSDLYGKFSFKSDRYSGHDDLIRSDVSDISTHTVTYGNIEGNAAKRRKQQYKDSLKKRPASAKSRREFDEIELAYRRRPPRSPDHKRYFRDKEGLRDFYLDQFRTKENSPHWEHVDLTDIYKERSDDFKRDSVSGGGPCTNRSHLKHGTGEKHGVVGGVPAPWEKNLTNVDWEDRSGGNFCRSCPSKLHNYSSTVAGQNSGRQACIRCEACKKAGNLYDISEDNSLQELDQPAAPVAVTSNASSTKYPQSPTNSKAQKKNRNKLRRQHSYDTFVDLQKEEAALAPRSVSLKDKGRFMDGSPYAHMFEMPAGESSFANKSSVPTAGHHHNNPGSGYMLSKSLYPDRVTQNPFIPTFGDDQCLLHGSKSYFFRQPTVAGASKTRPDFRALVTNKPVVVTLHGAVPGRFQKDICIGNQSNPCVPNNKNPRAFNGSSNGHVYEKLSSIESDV

By inhibition is commonly meant the drop in the measured response relative to a control, in per cent. Consider `O=C(CN1CCC(Cc2ccccc2)CC1)c1c[nH]c2ccc(O)cc12`, for which the inhibition result in experiment [1] was “Dose-dependent effect”; in experiment [2], > 92.1%.

Turning to `O=C(C(=O)N1CCC(Cc2ccccc2)CC1)c1c[nH]c2ccc(O)cc12`, the inhibition result in experiment [1] is “Dose-dependent effect”; in experiment [2] it was 80.1%.

For the molecule `O=C(O)c1cc(O)c(O)c(O)c1`, the inhibition in experiment [2] was > 94.1%.

`COc1ccc2[nH]ccc2c1`: in experiment [3], the inhibition came to 47.6%. Moreover, the inhibition result in experiment [2] is “inactive”.

Take `c1ccc2[nH]ccc2c1`: the inhibition in experiment [3] came out at 25%. The inhibition result in experiment [2] was “inactive”.

Take `O=C(CN1CCC(Cc2ccccc2)CC1)c1c[nH]c2cc(O)ccc12`: the values for the inhibition entry in experiment [1] and in experiment [2] were “Dose-dependent effect” and > 93.9%, respectively.

As to `O=C(O)/C=C/c1ccc(O)c(O)c1`, the inhibition in experiment [2] stood at 71.5%.

On to `O=C(C(=O)N1CCC(Cc2ccccc2)CC1)c1c[nH]c2cc(O)ccc12`, for which the inhibition result in experiment [1] is “Dose-dependent effect”; in experiment [2] it was 70.7%.

The IC50 is the concentration that inhibits the measured activity by half. A lower IC50 goes with inhibition by little substance. `O=C(NC1CCN(CC(=O)c2c[nH]c3ccc(O)cc23)CC1)c1ccc(O)c(O)c1`: the inhibition result in experiment [1] was “Dose-dependent effect”; in experiment [2] it was > 94.1%. This molecule had an IC50 in experiment [4] of 0.66 µM.
